MrgX1 ag = activates human MrgX1 receptor signaling. Q96LB2. MrgX1-HEK293 cells, Fluo-4 calcium fluorescence, agonist mode; hits give high values. B-score at 10 µM. 310,000 compounds, 0.44% hits;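 active = calcium response B-score plate-corrected fluorescence ratio at least 3 library SD, with starting fluorescence B-score inside 5 SD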
Target sequence (Q96LB2 whole entry, looked up): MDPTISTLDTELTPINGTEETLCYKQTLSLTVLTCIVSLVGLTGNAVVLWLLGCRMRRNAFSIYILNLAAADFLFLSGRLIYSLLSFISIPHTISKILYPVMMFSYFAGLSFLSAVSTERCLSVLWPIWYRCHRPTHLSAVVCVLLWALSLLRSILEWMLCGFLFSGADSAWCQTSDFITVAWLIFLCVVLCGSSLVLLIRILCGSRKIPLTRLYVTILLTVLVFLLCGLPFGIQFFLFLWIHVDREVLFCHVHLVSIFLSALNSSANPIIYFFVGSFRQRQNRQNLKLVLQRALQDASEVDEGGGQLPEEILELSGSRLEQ
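Test system: HEK293 cells stably expressing human MrgX1 receptor; amount: 15,000 cells per well; doses: compound delivered in addition one of three; times: overnight plating before 1 h dye loading; detection: Fluo-4 NW calcium-flux fluorescence, kinetic read; read-out basis: B-scored fluorescence response ratio; controls: positive and negative controls per plate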
MrgX1 antagonist = blocks BAM8-22 activation of human MrgX1 receptor; Q96LB2; MRGX1-HEK293 calcium flux, Fluo-4, BAM8-22 antagonism; hits give low values; B-score at 10 µM; 310,000 compounds, 1.3% hits;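 active = calcium-response B-score plate-corrected more than 3 library SD below zero, starting fluorescence within 5 deviations, no agonist response on first addition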;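 also: peak minus trough fluorescence over baseline after final BAM8-22 challenge near maximal dose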
RGS4 pot = RGS4 potentiation or activation. HEK293 M3R/inducible RGS4, carbachol calcium flux Fluo4; hits give low values. B-score at 10 µM. 310,000 compounds, 0.92% hits;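 active = B-score of the integrated calcium signal more than 4 SD below the library mean, with starting fluorescence not abnormally high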;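 also: negative B-score means reduced calcium response which marks RGS4 activation or potentiation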
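Test system: HEK293 cells with stable M3R and inducible RGS4; also added: carbachol at ECmax as muscarinic agonist stimulus; schedule: dye loading 30 min 37 °C, buffer rest 30 min RT; technique: kinetic calcium fluorescence imaging with Fluo4-AM dye, 2 µM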
MrgX1 PAM = human MrgX1 positive allosteric modulation, primary screen. 310,000 compounds, 0.63% hits. MrgX1-HEK293, Fluo-4 calcium flux, FDSS; hits give high values. B-score at 10 µM. AID 588675;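 active = plate-corrected calcium response at least 3 library SD above typical, normal starting fluorescence, not activating the receptor alone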;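 also: compound read alongside a low EC10 to EC30 dose of BAM8-22 agonist; peak minus trough fluorescence over baseline measured at the second addition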
RGS4 inh = inhibitors of human RGS4; B-score at 10 µM; 310,000 compounds, 0.45% hits; P49798; HEK293 M3R/RGS4 inducible, Fluo-4 calcium flux; hits give high values; triggered by carbachol at its EC20;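 active = B-score, a plate-corrected calcium signal, over three deviations above library mean, with baseline fluorescence within five deviations of library mean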;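 also: RGS4 expression induced by doxycycline in cells with stable M3 receptor; B-score is computed from the integrated fluorescence ratio over baseline after carbachol; higher B-score means a larger calcium signal and so more RGS4 inhibition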
Target sequence (P49798 whole entry, looked up): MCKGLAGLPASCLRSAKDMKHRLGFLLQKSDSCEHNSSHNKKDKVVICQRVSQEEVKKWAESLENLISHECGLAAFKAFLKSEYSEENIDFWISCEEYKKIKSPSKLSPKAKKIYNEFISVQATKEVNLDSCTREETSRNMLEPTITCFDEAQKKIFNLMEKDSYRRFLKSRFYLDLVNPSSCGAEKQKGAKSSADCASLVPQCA
MrgX1 antag conf = human MrgX1 receptor antagonism, re-confirmation screen. shares compounds with MrgX1 antagonist. MrgX1-HEK293, BAM8-22 calcium flux, Fluo-4; hits give low values. remaining BAM8-22 calcium response % of control (hits give low values), % at 10 µM. 2,300 compounds, 19% hits. AID 602420;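 active = remaining agonist calcium response no higher than 100% minus 3 SD of agonist-only control wells, with starting fluorescence near control levels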;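 also: agonist BAM8-22 given at a near maximal EC90 to ECmax level; peak minus minimum fluorescence divided by baseline after agonist addition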
HEK293 Ca flux = MrgX1 antagonist counter-screen hit in parental HEK293 cells; 4,000 compounds, 2% hits; Fluo-4 calcium fluorescence, FDSS; fluorescence ratio F(max-min)/F0 at 10 µM; shares compounds with MrgX1 antagonist;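 active = duplicate-averaged calcium fluorescence ratio at least three times the standard deviation of buffer wells, a nonspecific response in parental cells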
HEK293 Ca counter = MrgX1 allosteric activator counter-screen hit in parental HEK293 cells | shares compounds with MrgX1 antagonist | parental HEK293 calcium flux, Fluo-4 fluorescence ratio; hits give high values | fluorescence ratio F(max-min)/F0 at 10 µM | 4,000 compounds, 0.4% hits | AID 624114;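 active = calcium fluorescence ratio, averaged over duplicates, at least 3 SD of the buffer-well ratio, meaning a nonspecific response in receptor-free cells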;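 also: untransfected parental HEK293 lacking MrgX1 used as counterscreen for MrgX1 allosteric activators; fluorescence change taken during the second addition on a kinetic imager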
HEK293 Ca cntr2 = activity in parental HEK293 cells lacking MrgX1 receptor. 4,000 compounds, 8.7% hits. fluorescence ratio F(max-min)/F0 at 10 µM. shares compounds with MrgX1 antagonist. Fluo-4 calcium fluorescence (FDSS); hits give high values;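 active = calcium fluorescence ratio at least three times the spread of buffer wells, meaning a non-specific response in parental cells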
* hit, by the source's call; i = inactive; · = no result shown. Shown are actives, neighbours in structure and some others; about 3.5% of the full set was active somewhere.

SMILES	MrgX1 ag	MrgX1 antagonist	RGS4 pot	MrgX1 PAM	RGS4 inh	MrgX1 antag conf	HEK293 Ca flux	HEK293 Ca counter	HEK293 Ca cntr2
COc1cc(NC(=O)CC(C)C)ccc1NC(=O)c1ccco1	i	-5.2*	i	i	i	i	i	i	i
COc1ccc(OCCOC(=O)CCS(=O)(=O)c2ccc(C)cc2)cc1	i	i	i	i	i	·	·	·	·
Cc1cccc(NC(=O)CSc2nc3ccccc3o2)c1	i	i	i	i	i	·	·	·	·
COc1ccc(CNc2nnnn2C)c(OC)c1	i	i	i	i	i	·	·	·	·
Cc1ccc(NS(=O)(=O)c2cccc(C(=O)N3CCCCCC3)c2)cc1	i	-5.5*	i	i	i	i	i	i	i
O=C1S/C(=C\c2ccc(N3CCOCC3)o2)C(=O)N1Cc1ccc(F)cc1	i	i	·	i	·	·	·	·	·
CCN1CCN(C(=O)C2CCN(Cc3nc(-c4cccc(Cl)c4)oc3C)CC2)CC1	i	i	i	i	i	·	·	·	·
O=C(CSc1ccccn1)Nc1ccc(Br)cn1	i	-5.3*	i	i	i	i	i	i	i
COc1ccc(CNC(=O)c2sccc2-c2ccccc2)cc1OC	i	i	i	i	i	·	·	·	·
COc1ccc(NC(=O)CN(C)C(=O)c2ccc(-c3ccccc3Cl)o2)cc1	i	-4.7*	i	i	i	i	i	i	i
CN1c2cccc3cccc(c23)N(C)C1c1cccs1	i	i	i	i	i	·	·	·	·
Cc1cccc(OC(C)C(=O)Nc2ccccc2C(=O)N2CCCCC2)c1 (centres undefined)	i	i	i	i	i	·	·	·	·
CCN1C(=O)[C@@H]2[C@@H](c3ccc(-c4ccc(OC)cc4)c(OC)c3)N3CCCC[C@@]3(C(=O)OC)[C@@H]2C1=O	i	i	·	i	·	·	·	·	·
O=c1c2ccccc2sn1-c1ccc(S(=O)(=O)N2CCCC2)cc1	i	i	i	i	i	·	·	·	·
COCCn1c(C)cc(C(=O)CSc2ncn[nH]2)c1C	i	-5.1*	i	i	i	i	i	i	i
CCC(=O)N(Cc1cc2cccc(C)c2[nH]c1=O)c1ccccc1OC	i	-5.3*	i	i	i	i	i	i	i
CC(=O)c1cc2c(cc1NC(=O)CSc1nc3ccccc3[nH]1)OCO2	i	-6.6*	i	i	i	75%*	i	i	i
CC1Cc2ccccc2N1C(=O)CSc1nc2ccccc2n1CC(=O)N1CCOCC1 (centres undefined)	i	-4.6*	i	i	i	i	i	i	i
O=C(NC1CCC(CC2CCC(NC(=O)C(Cl)Cl)CC2)CC1)C(Cl)Cl (centres undefined)	i	i	i	i	i	·	·	·	·
COC(=O)Cn1c(=NC(=O)c2sc3ccccc3c2Cl)sc2cc(S(N)(=O)=O)ccc21	i	i	i	i	i	·	·	·	·
CC1(C)C(C#N)=C(N)OC2=C1C(=O)CCC2	i	-5.7*	i	i	i	i	i	i	i
Cc1ccc(N/C(N)=N/c2nc3c(c(=O)[nH]2)CCCC3)c(C)c1	i	i	i	i	i	·	·	·	·
CCC(C)[C@H]1CN=C(N)N1CCc1cccc2ccccc12 (some centres undefined)	i	i	i	i	i	·	·	·	·
COc1ccc(CCC(=O)NCCNC(=O)CCc2ccc(OC)cc2)cc1	i	i	i	i	i	·	·	·	·
Cc1ccc(-c2cc(C(=O)Nc3ccc(S(=O)(=O)Nc4ncccn4)cc3)c3ccccc3n2)cc1	i	-5.7*	i	i	i	i	i	i	i
SMILES	MrgX1 ag	MrgX1 antagonist	RGS4 pot	MrgX1 PAM	RGS4 inh	MrgX1 antag conf	HEK293 Ca flux	HEK293 Ca counter	HEK293 Ca cntr2
COc1ccc(CCNC(=O)CSc2nc3[nH]ncc3c(=O)[nH]2)cc1OC	i	i	i	i	i	·	·	·	·
CC(C)(C)NC(=S)Nc1cccc(C(F)(F)F)c1	i	-5.2*	i	i	i	i	i	i	i
CCN(CC(=O)Nc1c(F)cccc1F)C(=O)COc1ccc2c(c1)CCC2	i	i	i	i	i	·	·	·	·
COc1ccc(Nc2nc(N)nc(CSc3nccc(C)n3)n2)cc1	i	-9.5*	i	i	i	i	i	i	i
COC(=O)c1cn(C(=O)OC)c2ccccc12	i	i	i	i	i	·	·	·	·
Oc1c(Br)cc(Br)cc1C=NCc1ccc(F)cc1	i	-5.2*	i	i	i	i	i	i	i
CCn1c2ccccc2c2cc(NC(=O)COC(=O)c3ccc(NC(=O)CC#N)cc3)ccc21	i	i	i	i	i	·	·	·	·
CN1CCN(S(=O)(=O)c2ccc(NC(=O)Cc3cccs3)cc2)CC1	i	-4.7*	i	i	i	i	i	i	51*
COCC(=O)n1nc(-c2ccc(Cl)cc2)nc1NCc1ccc(F)cc1	i	-4.9*	i	i	i	81%*	i	i	i
CCc1ccccc1S(=O)(=O)c1c(C)cc(C)nc1Cl	i	-5*	i	i	i	i	i	i	i
CC(=O)c1ccc(NC(=O)Cn2nc(C)c([N+](=O)[O-])c2C)cc1	i	i	i	i	i	·	·	·	·
COc1cc(NC(=O)c2nccnc2C(=O)O)cc(OC)c1	i	-6*	i	i	i	i	i	i	i
COc1ccccc1NS(=O)(=O)c1cc(NC(=O)C(C)(C)C)ccc1N1CCOCC1	i	-4.6*	i	i	i	82%*	i	i	i
CCOC(=O)N1CCN(C(=O)CCN2C(=O)COc3ccc(C)cc32)CC1	i	-6*	i	i	i	i	i	i	i
CSc1nccc(N/N=C/c2ccccc2)n1	i	i	i	i	i	·	·	·	·
COc1ccc(C2SCC(=O)N2Cc2ccccc2)cc1 (centres undefined)	i	i	i	i	i	·	·	·	·

Screening data: PubChem, Johns Hopkins Ion Channel Center
